Assay outcomes (PubChem BioAssay)
HTRA1 inhibitor: HTRA1 serine protease inhibitors, primary screen, biochemical, fluorescence polarization, HTS. 340,000 tested, 0.5% active. AID 504803, 2011. recombinant HTRA1, FP-rhodamine activity-based probe. inhibition, % at 5.96 µM; in the data active = inhibition above about 36%;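 note: 0% = enzyme with DMSO and 100% = wells lacking enzyme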
Target sequence (Q92743 whole entry, looked up): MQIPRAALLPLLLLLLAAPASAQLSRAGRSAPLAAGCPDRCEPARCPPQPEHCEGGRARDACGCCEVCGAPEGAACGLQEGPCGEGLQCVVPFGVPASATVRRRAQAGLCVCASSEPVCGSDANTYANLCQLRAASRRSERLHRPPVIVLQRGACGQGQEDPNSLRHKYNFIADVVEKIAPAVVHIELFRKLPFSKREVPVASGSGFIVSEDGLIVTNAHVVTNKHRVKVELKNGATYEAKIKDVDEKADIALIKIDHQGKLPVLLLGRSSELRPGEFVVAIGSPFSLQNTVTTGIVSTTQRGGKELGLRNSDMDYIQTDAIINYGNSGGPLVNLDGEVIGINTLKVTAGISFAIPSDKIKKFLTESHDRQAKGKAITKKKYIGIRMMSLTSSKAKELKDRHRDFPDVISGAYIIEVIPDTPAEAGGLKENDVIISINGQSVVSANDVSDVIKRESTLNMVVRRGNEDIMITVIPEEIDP
SIAE primary: human SIAE inhibitors, primary screen, biochemical, fluorescence polarization, FP-Rh probe, 1536-well HTS | SIAE FP-Rh probe binding | AID 1053197, 2014 | Sialate O-acetylesterase (Homo sapiens), Q9HAT2 | 370,000 tested, 0.69% active | inhibition, % at 9.66 µM;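 active = inhibition above a cutoff: mean of compounds within the control limits plus 3 SD of those, cut at about 17% in these data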;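 note: 0% = plate median of compound wells and 100% = probe without SIAE protein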
RBBP9 inh: human RBBP9 inhibitors, primary screen, biochemical, fluorescence polarization, FP-Rh probe, HTS; Serine hydrolase RBBP9 (Homo sapiens), O75884; 220,000 tested, 0.2% active; inhibition, % at 7.94 µM; recombinant RBBP9;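 active = inhibition above the campaign mean of all tested compounds plus 3 SD, cut at about 14% in these data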;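 note: plate controls were DMSO wells with RBBP9 for no effect and wells lacking RBBP9 protein for full effect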
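Test system – recombinant human RBBP9 · Input – RBBP9 2.5 µM in dispensing solution, pre-mixing · Medium – Tris buffer pH 8.0, NaCl, Pluronic · Schedule – preincubation 30 min plus labeling 45 min at 25 °C · Measured by – fluorescence polarization · Measure – % inhibition · Controls – DMSO and no-protein wells · Replicates – one well per compound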
mABHD4 FP: ABHD4 inhibitors, primary screen, biochemical, fluorescence polarization, mouse. (Lyso)-N-acylphosphatidylethanolamine lipase (Mus musculus), Q8VD66. purified mABHD4, FP-Rh probe fluorescence polarization. inhibition, % at 8.92 µM. 370,000 tested, 0.54% active;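 active = inhibition exceeding the mean over every tested compound plus 3 SD, cut at about 30% in these data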;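 note: 0% = plate median of compound wells and 100% = S159A mutant with DMSO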
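Test system: mouse ABHD4 enzyme, wild type. Reagent: FP-Rh fluorescent activity-based probe, added after compound pre-incubation. Timing: pre-incubation 45 min, probe exposure 60 min, at 25 °C. Technique: FP readout, ex 525 nm / em 598 nm. Benchmarks: high control S159A mutant with DMSO, low control median of compound wells.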
mABHD4 conf: ABHD4 inhibitors, retest, confirmation, biochemical, fluorescence polarization, mouse | inhibition, % at 8.92 µM | purified mABHD4, FP-Rh probe fluorescence polarization | 1,800 tested, 55% active | shares compounds with mABHD4 FP | AID 720658, 2013;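 active = mean inhibition across replicates above the hit cutoff set in the primary screen, cut at about 30% in these data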;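 note: 0% = wild-type ABHD4 with DMSO and 100% = catalytically dead S159A mutant with DMSO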
The depositor's hits bear a star; nt = not tested or not shown. Only some compounds are listed: those with a hit (about 1.4% of all), similar ones and a draw of the others.

SMILES	HTRA1 inhibitor	SIAE primary	RBBP9 inh	mABHD4 FP	mABHD4 conf
O=C(O)Cn1c(CC(=O)N2CCCC2)nc2ccccc21	-2	-2	2	-2	nt
O=C(O)c1cccc2c1C(=O)c1ccccc1C2=O	2	2	-2	5	nt
COC(=O)[C@H]1C[C@@]2(n3ccc4ccccc43)c3ccccc3N(S(=O)(=O)c3ccccc3)[C@H]2N1	nt	5	nt	-2	nt
COCCCNC(=S)NNC(=O)c1ccccn1	2	3	2	39*	44*
COC(=O)c1ccc2nc(-c3ccc(C)cc3)c(Cc3ccccc3)n2c1	nt	-10	nt	-4	nt
Cc1ccc(/C=C2\SC(=S)N(CCC(=O)NNC(=O)c3ccc(O)cc3)C2=O)cc1	-116	-213	nt	-44	nt
Oc1ccc(Cl)cc1Nc1nc(NCC2CCCO2)c2ccccc2n1 (configuration not stated)	6	3	nt	35*	31*
O=C(O)c1[nH]c2ccccc2c1C(c1c(F)cccc1Cl)c1c(C(=O)O)[nH]c2ccccc12	-3	5	nt	42*	50*
COc1ccc(/C=N/Nc2nc(C)cc(-c3ccccc3)n2)cc1OC	-8	-1	nt	4	nt
CC(C)N1CC2(CC(c3ccccc3C(F)(F)F)=NO2)CN1C(=O)c1ccco1 (configuration not stated)	5	-2	nt	31*	21
C=C[C@]1(C)C=C2C(=O)[C@@]3(O)OC(=O)[C@@]4(CCCC(C)(C)[C@H]34)[C@@]2(O)CC1	nt	10	nt	52*	3
C[C@H](O)[C@@H]1C(=O)N2CCc3c([nH]c4cccc(-c5ccccc5)c34)[C@@H]2C[C@@H]1N(C)C(=O)c1ccccc1	nt	2	nt	-12	nt
Cc1cc(C(N)=O)c2ccccc2n1	-1	12	-6	-3	nt
CCOC(=O)C(NC(=O)Nc1ccc(F)cc1F)(Oc1ccc(F)cc1)C(F)(F)F (configuration not stated)	8	6	-5	3	nt
CCC(C)Sc1cc(-c2nc3ccc(C)cn3c2NCc2ccccc2)ccc1OC (configuration not stated)	14	10	nt	43*	36*
COc1ccccc1NS(=O)(=O)c1ccc(O)c(C(=O)OCc2cccc([N+](=O)[O-])c2)c1	-12	-2	-5	32*	38*
CCCn1c(=N)n(CC(=O)c2ccco2)c2ccccc21	0	2	7	9	nt
CN1CC=C2C(C#N)=C(N)C(C#N)(C#N)[C@H](c3cccc(Cl)c3)C2C1 (some centres not stated)	22	8	2	31*	-2
O=C(COc1ccccc1Cl)Nc1nnc(S(=O)(=O)N2CCCCCC2)s1	-5	-9	nt	-18	nt
O=C1Nc2cnc(Cl)nc2Nc2ccc(Cl)cc21	nt	-15	nt	-6	nt
CCCOc1ccc(/C=N/NC(=S)Nc2ccccc2[N+](=O)[O-])c(O)c1	nt	13	-5	39*	36*
CCCCn1c(N)c(N(CC(C)C)C(=O)C2CCCO2)c(=O)[nH]c1=O (configuration not stated)	3	0	nt	32*	-4
CC(=O)Nc1ccc(C=NNc2ccc(S(=O)(=O)Nc3ccccc3C(=O)O)cc2[N+](=O)[O-])cc1	35	-3	nt	55*	77*
Cc1ccc2c(c1)C1C=CCC1C(C(=O)O)N2 (configuration not stated)	nt	nt	-1	nt	nt
CCOc1cccc(C(=O)Nc2ccc(N(CC)CC)cc2)c1	4	7	-5	-1	nt
SMILES	HTRA1 inhibitor	SIAE primary	RBBP9 inh	mABHD4 FP	mABHD4 conf
C#CCNC(=O)C[C@@H]1C(=O)N2CCCC3=C2[C@@]1(C(=O)OC)CCCC3	nt	-2	nt	-2	nt
CC(=O)OCCCNc1cc(SCc2ccco2)c2nonc2c1[N+](=O)[O-]	8	13	1	49*	11
NC(Cc1ccc(Cl)cc1)c1csc(Nc2ccc(C(F)(F)F)cn2)n1 (configuration not stated)	nt	-2	nt	32*	30*
O=C(CSc1nnc(-c2ccc(Cl)cc2)n1-c1ccccc1)Nc1ccc2c(c1)OCCO2	nt	0	nt	1	nt
O=C(Nc1cccc(Cl)c1)c1cc(N=Nc2ccc([N+](=O)[O-])cc2Cl)ccc1O	16	22*	9	33*	70*
Cc1[nH]n(-c2ccccc2)c(=O)c1C(c1ccccc1[N+](=O)[O-])C(C#N)C#N (configuration not stated)	14	14	nt	42*	38*
F[B-](F)(F)c1cc2ccccc2s1	2	2	nt	87*	72*
Cc1ccc(C(=O)N(C)[C@H]2C[C@H]3c4[nH]c5c(-c6cccc(C)c6)cccc5c4CCN3C[C@H]2[C@H](C)O)cc1	nt	2	nt	6	nt
COc1cc(N)c2ncccc2c1Br	24	7	nt	62*	28
CC(C)[C@H](NC(=O)[C@@H]1Cc2c([nH]c3ccccc23)C2c3ccccc3C(=O)N21)C(=O)N1CCC[C@H]1C(=O)O (some centres not stated)	nt	-2	nt	6	nt
CCOc1cc([N+](=O)[O-])cc(/C=C2/NC(=O)N(Cc3ccccc3F)C2=O)c1O	27	-6	-4	31*	54*
COc1cccc(Nc2nc(NCCO)c3ccccc3n2)c1	5	10	-3	39*	47*
COCCN=c1scc(-c2ccccc2)n1/N=C/c1c[nH]c2ccccc12	20	9	0	21	nt
CCOc1ccc2[nH]c3c(NCCC(C)C)ncnc3c2c1	7	11	nt	39*	39*
Cc1cc(C)nc(SCC(=O)c2ccc(O)c(O)c2)n1	13	6	nt	23	nt
Cc1cc([N+](=O)[O-])ccc1N=Nc1c(N)[nH]n(-c2ccccc2)c1=O	3	9	4	30*	41*
O=C(Nc1ccc([N+](=O)[O-])cc1)C(=O)Nc1cccc(C(=O)O)c1	0	-2	-3	30*	26
O=C(Cc1c[nH]c2ccccc12)Nc1ccc(Nc2cccnc2)c(-c2cc(F)cc(F)c2)c1	nt	15	nt	8	nt
CNc1c(NS(=O)(=O)c2ccc(Cl)cc2)c(=O)oc2ccccc12	-6	-6	nt	-2	nt
